Measured values published in publication PMC10114714 (ACS Bio & Med Chem Au, 2021).
“Also recorded” adds a separate entry of the source.

Experiments:
[1] = molecular target: T1, human mGlu5 (Homo sapiens, UniProt P41594); assay: Calcium fluorescence triple-add assay, mGlu5 PAM mode; assay type: cell-based
[2] = molecular target: rat mGlu5 (Rattus norvegicus, UniProt P31424); assay: [3H]methoxyPEPy radioligand competition binding; details: for displacement of [3H]methoxyPEPy radioligand binding: concentrations up to 100 μM, in words
Sequence of rat mGlu5 (P31424 21-1203): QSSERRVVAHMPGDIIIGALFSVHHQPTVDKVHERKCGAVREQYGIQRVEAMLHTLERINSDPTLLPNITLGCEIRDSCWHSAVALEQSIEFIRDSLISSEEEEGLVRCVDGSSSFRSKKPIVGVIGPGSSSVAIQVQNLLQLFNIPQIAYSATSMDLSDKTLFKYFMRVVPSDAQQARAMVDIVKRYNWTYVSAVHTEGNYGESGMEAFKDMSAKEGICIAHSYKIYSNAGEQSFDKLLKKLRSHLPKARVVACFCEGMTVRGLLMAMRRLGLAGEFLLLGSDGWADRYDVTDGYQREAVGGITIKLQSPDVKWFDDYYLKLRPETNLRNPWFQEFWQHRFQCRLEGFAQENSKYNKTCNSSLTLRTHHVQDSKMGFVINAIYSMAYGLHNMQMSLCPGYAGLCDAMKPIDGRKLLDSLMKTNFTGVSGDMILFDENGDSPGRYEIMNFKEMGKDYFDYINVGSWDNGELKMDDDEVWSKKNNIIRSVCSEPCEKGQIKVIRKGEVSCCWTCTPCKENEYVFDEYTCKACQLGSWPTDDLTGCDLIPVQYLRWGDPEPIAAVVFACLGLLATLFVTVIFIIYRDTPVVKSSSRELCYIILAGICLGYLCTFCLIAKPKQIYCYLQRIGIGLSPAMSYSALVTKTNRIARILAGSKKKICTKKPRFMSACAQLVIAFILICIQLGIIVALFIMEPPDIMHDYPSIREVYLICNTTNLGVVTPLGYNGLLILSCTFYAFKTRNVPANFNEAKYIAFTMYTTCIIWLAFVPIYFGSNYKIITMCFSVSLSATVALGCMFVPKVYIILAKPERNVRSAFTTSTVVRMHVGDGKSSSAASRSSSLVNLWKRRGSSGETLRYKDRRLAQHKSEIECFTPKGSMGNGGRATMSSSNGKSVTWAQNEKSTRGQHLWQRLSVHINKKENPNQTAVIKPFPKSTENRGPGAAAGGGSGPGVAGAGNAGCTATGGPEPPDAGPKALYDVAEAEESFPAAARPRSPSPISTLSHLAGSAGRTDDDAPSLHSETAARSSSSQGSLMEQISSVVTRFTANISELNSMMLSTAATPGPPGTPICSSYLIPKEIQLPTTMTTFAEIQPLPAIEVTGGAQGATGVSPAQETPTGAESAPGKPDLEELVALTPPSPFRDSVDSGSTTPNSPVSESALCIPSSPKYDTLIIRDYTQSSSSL

[3] = tested on: mGlu1–4,7,8; assay: Functional selectivity over the other mGlu receptors; assay type: cell-based
[4] = Intrinsic clearance in liver microsomes, rat; assay type: in vitro ADME; details: pH 7.4
[5] = Intrinsic clearance in liver microsomes, human; assay type: in vitro ADME; details: pH 7.4
[6] = Plasma protein binding, rat; assay type: in vitro ADME; details: pH 7.4
[7] = Plasma protein binding, human; assay type: in vitro ADME; details: pH 7.4
[8] = Brain homogenate binding, rat; assay type: in vitro ADME; details: pH 7.4, Rat fu,b
[9] = Rat IV plasma/brain level; assay type: in vivo; details: male, Sprague-Dawley, brain and plasma, 0.2 mg/kg
[10] = Rat IV and PO pharmacokinetics; assay type: in vivo
Procedure, shortened: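 Plasma pharmacokinetics with IV dosing at 0.20 mg/kg and PO dosing at 10 mg/kg. Read-outs are Cmax, tmax, AUCinf, t1/2 and oral bioavailability F.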

[11] = tested on: amphetamine-induced hyperlocomotion; assay: Reversal of amphetamine-induced hyperlocomotion; assay type: in vivo; details: rat
Procedure, shortened: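 Male Sprague–Dawley rats, n = 7-8 per group. Test compound is given i.p. at 30 or 60 mg/kg in 10% Tween 80 in H2O, 30 min before amphetamine at 0.75 mg/kg s.c. Locomotion is compared with a vehicle/amphetamine control group.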

[12] = molecular target: T1, human mGlu5; assay: cell-based
[13] = Intrinsic clearance in liver microsomes, mouse; assay type: in vitro ADME; details: pH 7.4
[14] = Plasma protein binding, mouse; assay type: in vitro ADME; details: pH 7.4
[15] = Mouse IV and PO pharmacokinetics; assay type: in vivo
[16] = tested on: marble burying; assay: Marble burying assay; assay type: in vivo, mouse; details: male CD-1 mice, 30 mg/kg i.p., in words
[17] = male, Sprague-Dawley, plasma, iv, 0.2 mg/kg
[18] = male, Sprague-Dawley, plasma, po, 10 mg/kg

T1 sequence (P41594 21-1212): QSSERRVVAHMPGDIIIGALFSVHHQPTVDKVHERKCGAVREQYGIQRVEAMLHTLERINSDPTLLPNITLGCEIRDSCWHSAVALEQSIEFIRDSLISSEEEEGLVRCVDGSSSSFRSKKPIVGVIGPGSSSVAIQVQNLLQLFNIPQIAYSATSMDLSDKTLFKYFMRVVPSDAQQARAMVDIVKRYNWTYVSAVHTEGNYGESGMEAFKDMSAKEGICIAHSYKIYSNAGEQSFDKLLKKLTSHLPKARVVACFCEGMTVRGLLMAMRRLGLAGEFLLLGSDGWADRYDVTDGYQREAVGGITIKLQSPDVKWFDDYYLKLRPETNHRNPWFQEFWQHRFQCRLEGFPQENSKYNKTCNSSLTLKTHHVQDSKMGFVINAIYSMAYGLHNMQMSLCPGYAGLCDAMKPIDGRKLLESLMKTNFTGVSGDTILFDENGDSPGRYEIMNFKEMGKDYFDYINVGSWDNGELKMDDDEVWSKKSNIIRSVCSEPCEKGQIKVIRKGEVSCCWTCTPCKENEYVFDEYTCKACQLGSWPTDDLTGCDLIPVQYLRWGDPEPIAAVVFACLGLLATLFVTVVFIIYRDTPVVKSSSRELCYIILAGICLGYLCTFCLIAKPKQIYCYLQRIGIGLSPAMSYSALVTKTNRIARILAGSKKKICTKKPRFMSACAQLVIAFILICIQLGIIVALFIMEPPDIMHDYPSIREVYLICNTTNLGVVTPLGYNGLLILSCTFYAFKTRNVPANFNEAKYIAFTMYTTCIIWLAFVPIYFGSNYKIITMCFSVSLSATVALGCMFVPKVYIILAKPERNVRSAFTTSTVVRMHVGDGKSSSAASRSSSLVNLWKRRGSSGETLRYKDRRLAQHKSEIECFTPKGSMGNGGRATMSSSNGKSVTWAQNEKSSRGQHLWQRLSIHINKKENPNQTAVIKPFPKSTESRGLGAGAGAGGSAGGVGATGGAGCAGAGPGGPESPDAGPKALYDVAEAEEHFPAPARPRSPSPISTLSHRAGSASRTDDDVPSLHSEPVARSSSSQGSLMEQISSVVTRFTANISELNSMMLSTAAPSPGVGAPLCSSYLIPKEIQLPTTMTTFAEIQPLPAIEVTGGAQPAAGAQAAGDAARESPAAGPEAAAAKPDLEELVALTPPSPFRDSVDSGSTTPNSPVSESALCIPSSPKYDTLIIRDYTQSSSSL

Cc1ccc(Oc2cc(C(=O)NCc3ccc(F)cn3)nc3ccsc23)cn1 [Compound 17a, N-((5-Fluoropyridin-2-yl)methyl)-7-((6-methylpyridin-3-yl)oxy)thieno[3,2-b]pyridine-5-carboxamide]
EC50 ([1]; hmGlu5 EC50 (μM), Table 2): 0.52 µM
fold improvement in potency in comparison to hit compound 12 ([1]; mGlu5 PAM EC50): 5 fold
Ki [2]: > 10000 nM
displacement of [3H]methoxyPEPy radioligand binding [2]: weak binding
functional activity at mGlu1–4,7,8 [3]: > 30 µM
CLint scaled at 1 µM [4]: 152 mL/min/kg
CLint scaled at 1 µM [5]: 173 mL/min/kg
fraction unbound at 6 h, 5 µM [6]: 0.048
fraction unbound at 6 h, 5 µM [7]: 0.056
fraction unbound at 6 h, 1 µM [8]: 0.03
Kp at 0.25 h [9]: 0.83
Kp uu at 0.25 h [9]: 0.52
F (%) ([10]; PO 10 mg/kg, 10 mg/kg): 8.22%
Vd [10, 17]: 2.2 L/kg
clearance [10, 17]: 36.9 mL/min/kg
half-life [10, 17]: 82.2 min
AUC(0-inf) [10, 18]: 371 ng·h/mL
Cmax [10, 18]: 152 ng/mL
Tmax [10, 18]: 30 min
reversal of AHL ([11]; 60 mg/kg i.p., 30 min prior to 0.75 mg/kg s.c. amphetamine): ~30%
reversal of amphetamine-induced hyperlocomotion ([11]; 30 or 60 mg/kg i.p., in words): reversed amphetamine-induced hyperlocomotion; also recorded: Dose-dependent reversal

Cc1ccc(Oc2ccnc(C(=O)NCc3ccc(F)cn3)c2)cn1 [Compound 21d]
mGlu5 PAM activity ([1]; in words): complete loss of activity

Cc1ccc(Nc2cc(C(=O)NCc3ccc(F)cn3)nc3ccsc23)cn1 [Compound 26]
IC50 [12]: > 30000 nM

Cc1ccc(Cc2cc(C(=O)NCc3ccc(F)cn3)nc3ccsc23)cn1 [Compound 27]
IC50 [12]: > 30000 nM

Cc1cncc(Oc2cc(C(=O)NCc3ccc(F)cn3)nc3ccsc23)c1 [Compound 28a]
IC50 [12]: 260 nM

Cc1ccncc1Oc1cc(C(=O)NCc2ccc(F)cn2)nc2ccsc12 [Compound 28b]
IC50 [12]: 203 nM

Cc1ncccc1Oc1cc(C(=O)NCc2ccc(F)cn2)nc2ccsc12 [Compound 28c]
IC50 [12]: > 30000 nM

O=C(NCc1ccc(F)cn1)c1cc(Oc2cccnc2)c2sccc2n1 [Compound 28d, N-((5-fluoropyridin-2-yl)methyl)-7-(pyridin-3-yloxy)thieno[3,2-b]pyridine-5-carboxamide]
Ki [2]: 160 nM
displacement of [3H]methoxyPEPy radioligand binding [2]: full displacement of radioligand binding
functional activity at mGlu1–4,7,8 [3]: > 30 µM
CLint scaled at 1 µM [4]: 314 mL/min/kg
CLint scaled at 1 µM [13]: 970 mL/min/kg
CLint scaled at 1 µM [5]: 47 mL/min/kg
fraction unbound at 6 h, 5 µM [6]: 0.115
fraction unbound at 6 h, 5 µM [14]: 0.062
fraction unbound at 6 h, 5 µM [7]: 0.068
fraction unbound at 6 h, 1 µM [8]: 0.035
drug in blood following PO administration ([15]; PO 10 mg/kg, in words): no measurable drug in blood
Vd ([15]; plasma, iv, 1 mg/kg): 8.2 L/kg
clearance ([15]; plasma, iv, 1 mg/kg): 141 mL/min/kg
half-life ([15]; plasma, iv, 1 mg/kg): 41.4 min
marble burying [16]: anxiolytic activity; also recorded: significant reduction in marble burying; also recorded: Inhibition of marble burying

Cc1ccc(Oc2cc(C(=O)NCc3ccc(F)cn3)nc3ccsc23)nc1 [Compound 28e]
IC50 [12]: 1900 nM
